Activity calls are given as the source filed them. The rule behind the calls is not given here.

The first assay has as its target T1, Glutamate NMDA receptor; Grin1/Grin2a (Rattus norvegicus) (UniProt P35439+Q00959). The assay is described as follows: Potency index, ratio of TCN-201 IC50 to compound IC50 for rat GluN1A/GluN2A receptor expressed in Xenopus laevis oocytes. The assay is classed as cell-based.
Take `O=C(NNC(=O)c1ccc(CNS(=O)(=O)c2cccc(Br)c2)cc1)c1ccccc1`: the Ratio IC50 was 2.5.

The target in a further assay is Glutamate NMDA receptor; Grin1/Grin2a (Rattus norvegicus, UniProt P35439+Q00959). The assay is described as follows: Antagonist activity at rat GluN1A/GluN2A receptor expressed in Xenopus laevis oocytes assessed as inhibition of glutamate/glycine-induced channel current at -70 mV holding potential by two electrode voltage clamp method. The assay is classed as cell-based. The gist of the method:
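Oocytes (stage V, defolliculated) coinjected with 0.8 ng GluN1a and 0.8 ng GluN2A cRNA. TEVC at room temperature, holding −70 mV, perfusion with Ba2+-Ringer (10 HEPES, 90 NaCl, 1 KCl, 1.5 BaCl2 mmol/L, pH 7.4). Currents evoked by glutamate plus glycine. Compounds diluted from 10 mM DMSO stocks into agonist solution, 1 nM to 10 µM final. n = 5 oocytes per concentration. Logistic fit with minimum 0% and maximum 100%; x0 taken as the half-maximal inhibition.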
For orientation: IC50 means the concentration that gives 50% inhibition. Regarding `O=C(NNC(=O)c1ccc(CNS(=O)(=O)c2ccc(F)c(Cl)c2)cc1)c1ccccc1`, the half-maximal inhibitory concentration (IC50) was determined as 512 nM. Still for that read-out and setting: in the case of `O=C(NNC(=O)c1ccc(CNS(=O)(=O)c2cccc(Br)c2)cc1)c1ccccc1` it was 204 nM.

Another assay deals with Glutamate NMDA receptor; Grin1/Grin2b (Rattus norvegicus) (UniProt P35439+Q00960). The assay is described as follows: Antagonist activity at rat GluN1A/GluN2B receptor expressed in Xenopus laevis oocytes assessed as inhibition of glutamate/glycine-induced channel current at 10 uM at -70 mV holding potential by two electrode voltage clamp method. The assay is classed as cell-based. Put shortly:
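Oocytes were injected with GluN1a and GluN2B cRNA and recorded by TEVC with glutamate/glycine activation. Compounds tested at 10 µM, n = 5. One-way ANOVA with Tukey post hoc test.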
On the technique in general: Two-electrode voltage clamp holds a large cell at a set potential and records current.
For `O=C(NNC(=O)c1ccc(CNS(=O)(=O)c2ccc(F)c(Cl)c2)cc1)c1ccccc1`, the inhibition result was “inactive”. The same measure, in the same setting: as for `O=C(NNC(=O)c1ccc(CNS(=O)(=O)c2cccc(Br)c2)cc1)c1ccccc1`, the entry is “inactive”.

In another assay the target is T1, Glutamate NMDA receptor; Grin1/Grin2a (Rattus norvegicus). The assay is described as follows: Antagonist activity at rat GluN1A/GluN2A receptor expressed in Xenopus laevis oocytes assessed as inhibition of glutamate/glycine-induced channel current at 500 nM at -70 mV holding potential by two electrode voltage clamp method relative to TCN-201. The assay is classed as cell-based. Put shortly:
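GluN1a/GluN2A-coinjected oocytes (0.8 ng of each cRNA) under TEVC at −70 mV and room temperature, perfused with Ba2+-Ringer at pH 7.4. 10 µM (S)-glutamate and 10 µM glycine open the channel. Compound at 500 nM final (from 10 mM DMSO stock) in agonist solution. Current inhibition compared with the lead. At least five oocytes each. One-way ANOVA with Tukey post hoc test.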
Turning to `O=C(NNC(=O)c1ccc(CNS(=O)(=O)c2cccc(I)c2)cc1)c1ccccc1`, the fold change (FC) was determined as 1.19. Same read-out and setting: as for `Nc1ccc(S(=O)(=O)NCc2ccc(C(=O)NNC(=O)c3ccccc3)cc2)cc1`, the figure is 0.379.

`O=C(NNC(=O)c1ccc(CNS(=O)(=O)c2ccc(Br)cc2)cc1)c1ccccc1`: the fold change (FC) worked out at 0.315. The same measure, in the same setting: in the case of `O=C(NNC(=O)c1ccc(CNS(=O)(=O)c2ccc(I)cc2)cc1)c1ccccc1` it was 0.051; in that of `O=C(NNC(=O)c1ccc(CNS(=O)(=O)c2cccc(Cl)c2)cc1)c1ccccc1`, 1.21. Consider `O=C(NNC(=O)c1ccc(CNS(=O)(=O)c2ccccc2)cc1)c1ccccc1`, for which the fold change (FC) stood at 0.351. Take `O=C(NNC(=O)c1ccc(CNS(=O)(=O)c2cccc(F)c2)cc1)c1ccccc1`: the fold change (FC) turned out to be 0.818. The same measure, in the same setting: in the case of `O=C(NNC(=O)c1ccc(CNS(=O)(=O)c2ccccc2Cl)cc1)c1ccccc1` it was -0.092; in that of `Cc1cccc(S(=O)(=O)NCc2ccc(C(=O)NNC(=O)c3ccccc3)cc2)c1`, 0.28.

In the case of `O=C(NNC(=O)c1ccc(CNS(=O)(=O)c2ccc([N+](=O)[O-])cc2)cc1)c1ccccc1`, the fold change (FC) turned out to be 0.002. Still for that read-out and setting: in the case of `COc1cccc(S(=O)(=O)NCc2ccc(C(=O)NNC(=O)c3ccccc3)cc2)c1` it was -0.062. Same read-out and setting: in the case of `O=C(NNC(=O)c1ccc(CNS(=O)(=O)c2cccc([N+](=O)[O-])c2)cc1)c1ccccc1` it was 0.161.

With `O=C(NNC(=O)c1ccc(CNS(=O)(=O)c2ccccc2[N+](=O)[O-])cc1)c1ccccc1`, the fold change (FC) is 0.397. On the same count and under the same terms, in the case of `O=C(O)c1ccc(S(=O)(=O)NCc2ccc(C(=O)NNC(=O)c3ccccc3)cc2)cc1` it was 0.283; in that of `O=C(NNC(=O)c1ccc(CNS(=O)(=O)c2ccccc2Br)cc1)c1ccccc1`, 0.045; in that of `N#Cc1cccc(S(=O)(=O)NCc2ccc(C(=O)NNC(=O)c3ccccc3)cc2)c1`, 0.151. On the same count and under the same terms, in the case of `O=C(NNC(=O)c1ccc(CNS(=O)(=O)c2cccs2)cc1)c1ccccc1` it was 0.529; in that of `O=C(NNC(=O)c1ccc(CNS(=O)(=O)c2cccc(Br)c2)cc1)c1ccccc1`, 1.27; in that of `O=C(NNC(=O)c1ccc(CNS(=O)(=O)c2ccc(F)cc2)cc1)c1ccccc1`, 0.103. On the same count and under the same terms, as for `O=C(NNC(=O)c1ccc(CNS(=O)(=O)c2cccnc2)cc1)c1ccccc1`, the figure is 0.151; as for `O=C(NNC(=O)c1ccc(CNS(=O)(=O)c2ccc(Cl)cc2)cc1)c1ccccc1`, 0.279; as for `O=C(NNC(=O)c1ccc(CNS(=O)(=O)c2ccccc2F)cc1)c1ccccc1`, 0.019.

Source of the values: ChEMBL document CHEMBL4007431, “Systematic variation of the benzenesulfonamide part of the GluN2A selective NMDA receptor antagonist TCN-201” (Eur J Med Chem, 2017).
